Results taken from ChEMBL document CHEMBL1828548, “Synthesis and pharmacological evaluations of novel 2H-benzo[b][1,4]oxazin-3(4H)-one derivatives as a new class of anti-cancer agents” (2011).

Tests used:
Format in all cases: functional
[1] = test system: A549; test: Cytotoxicity against human A549 cells assessed as cell viability at 1 uM after 3 days by colorimetric MTT assay; details: A549, 72 h, read-out: Activity
Procedure, shortened: (§1)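 A549 and DLD-1 cells from ATCC, grown as recommended, were seeded at 5000 cells/well the day before dosing. They were exposed for 3 days in medium with 5% FBS to compound diluted from 20 mM DMSO stocks (final up to 20 µM, 0.1% v/v DMSO). Cells then received 0.5 mg/mL MTT for 4 h, formazan was dissolved in 10% SDS/10 mM HCl, and A595 was read. Viability is % of 0.1% DMSO control; two experiments, triplicate points.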

[2] = test system: DLD-1; test: Cytotoxicity against human DLD1 cells assessed as cell viability at 1 uM after 3 days by colorimetric MTT assay; details: DLD-1, 72 h, read-out: Activity; procedure, shortened: as §1
[3] = test system: MV4-11; test: Cytotoxicity against human MV4-11 cells assessed as cell viability at 1 uM after 3 days by colorimetric MTT assay; details: MV4-11, 72 h, read-out: Activity
Procedure, shortened: (§2)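 MV4-11 leukemia cells from ATCC, grown as recommended, were plated at 40,000 cells/well immediately before treatment. They were cultured 3 days in 5% FBS medium with compound from 20 mM DMSO stocks diluted in RPMI (final ≤20 µM, 0.1% v/v DMSO). MTT (0.5 mg/mL, 4 h) was followed by SDS/HCl solubilization and absorbance at 595 nm. Percent viability is relative to DMSO-treated controls; run twice in triplicate.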

[4] = test system: MV4-11; test: Cytotoxicity against human MV4-11 cells assessed as cell viability at 10 uM after 3 days by colorimetric MTT assay; details: MV4-11, 72 h, read-out: Activity; procedure, shortened: as §2
[5] = test system: DLD-1; test: Cytotoxicity against human DLD1 cells assessed as cell viability at 10 uM after 3 days by colorimetric MTT assay; details: DLD-1, 72 h, read-out: Activity; procedure, shortened: as §1
[6] = test system: A549; test: Cytotoxicity against human A549 cells assessed as cell viability at 10 uM after 3 days by colorimetric MTT assay; details: A549, 72 h, read-out: Activity; procedure, shortened: as §1
[7] = test system: A549; test: Cytotoxicity against human A549 cells assessed as cell viability at 20 uM after 3 days by colorimetric MTT assay; details: A549, 72 h, read-out: Activity; procedure, shortened: as §1
[8] = test system: DLD-1; test: Cytotoxicity against human DLD1 cells assessed as cell viability at 20 uM after 3 days by colorimetric MTT assay; details: DLD-1, 72 h, read-out: Activity; procedure, shortened: as §1
[9] = test system: MV4-11; test: Cytotoxicity against human MV4-11 cells assessed as cell viability at 20 uM after 3 days by colorimetric MTT assay; details: MV4-11, 72 h, read-out: Activity; procedure, shortened: as §2

Structure (SMILES)	viability at 1 µM [1]	viability at 1 µM [2]	viability at 1 µM [3]	viability at 10 µM [4]	viability at 10 µM [5]	viability at 10 µM [6]	viability at 20 µM [7]	viability at 20 µM [8]	viability at 20 µM [9]
CNC(=O)c1cc(Oc2ccc(NC(=O)Nc3ccc(Cl)c(C(F)(F)F)c3)cc2)ccn1 [SORAFENIB]	103%	93.4%	1.6%	0.7%	28%	28.6%	–	–	–
Cc1ccc(NC(=O)c2ccc(CN3CCN(C)CC3)cc2)cc1Nc1nccc(-c2cccnc2)n1 [IMATINIB]	108%	89.9%	105%	82%	91.5%	98.6%	–	–	–
COc1cc2/c(=N/c3ccc(Br)cc3F)nc[nH]c2cc1OCC1CCN(C)CC1 [VANDETANIB]	88.7%	88.6%	84.1%	1.6%	37.9%	41.7%	–	–	–
O=C1COc2ccc(-c3nn(-c4ccccc4)cc3-c3ccccc3)cc2N1	92.2%	77%	117%	–	–	–	59.7%	47.7%	97.9%
O=C1COc2ccc(-c3[nH]c(-c4ccc(F)cc4)nc3-c3ccccc3)cc2N1	97.1%	94.8%	108%	–	–	–	37.5%	29.5%	1.1%
O=C1COc2ccc(-c3nn(-c4ccc(Br)cc4)cc3-c3ccccc3)cc2N1	81.5%	66.4%	108%	–	–	–	58.8%	54.2%	91.5%
Cc1ccccc1-n1cc(-c2ccccc2)c(-c2ccc3c(c2)NC(=O)CO3)n1	94.8%	92.2%	99.4%	–	–	–	85.3%	62.9%	54.2%
O=C1COc2ccc(-c3nn(-c4cc(Cl)cc(Cl)c4)cc3-c3ccccc3)cc2N1	93.1%	90.3%	105%	–	–	–	70.2%	52.2%	50.5%
COc1cc2ncnc(Nc3ccc(F)c(Cl)c3)c2cc1OCCCN1CCOCC1 [GEFITINIB]	84.4%	87%	92.4%	7%	65.7%	61.5%	–	–	–
COc1ccc(-n2cc(-c3ccccc3)c(-c3ccc4c(c3)NC(=O)CO4)n2)cc1	95.6%	92.2%	106%	–	–	–	42.6%	35.6%	59.9%
O=C1COc2ccc(-c3nn(-c4ccc(Cl)cc4)cc3-c3ccccc3)cc2N1	84.4%	61.9%	108%	–	–	–	52.4%	47.1%	91.9%
O=C1COc2ccc(-c3[nH]c(-c4ccccc4)nc3-c3ccccc3)cc2N1	95.6%	98.2%	105%	–	–	–	58.5%	47.3%	7.6%
O=C1COc2ccc(-c3[nH]c(-c4ccc(C(F)(F)F)cc4)nc3-c3ccccc3)cc2N1	103%	95%	111%	–	–	–	21.7%	12.1%	0.6%
CCN(CC)CCNC(=O)c1c(C)[nH]c(/C=C2\C(=O)Nc3ccc(F)cc32)c1C [SUNITINIB]	102%	92.9%	1.4%	0.5%	52.7%	37.4%	–	–	–
C#Cc1cccc(Nc2ncnc3cc(OCCOC)c(OCCOC)cc23)c1 [ERLOTINIB]	83%	85.7%	98.3%	16.8%	55.4%	68.5%	–	–	–
O=C1COc2ccc(-c3nn(-c4ccc(F)cc4)cc3-c3ccccc3)cc2N1	78.2%	64.4%	107%	–	–	–	56.4%	45.2%	92.6%
COc1ccc(-c2nc(-c3ccccc3)c(-c3ccc4c(c3)NC(=O)CO4)[nH]2)cc1	101%	96%	108%	–	–	–	38.1%	19.1%	1.2%
O=C1COc2ccc(-c3[nH]c(-c4c[nH]c5ncccc45)nc3-c3ccccc3)cc2N1	100%	97.7%	111%	–	–	–	86.8%	53.5%	8.9%
O=C1COc2ccc(-c3[nH]c(-c4ccc(Cl)cc4Cl)nc3-c3ccccc3)cc2N1	97.4%	97.8%	109%	–	–	–	68.3%	61.9%	41.1%
